The record followed here is publication PMC3081996 (Bioorganic & medicinal chemistry letters, 2010).

Each structure is given as a SMILES string. pIC50: −log10 of the molar value. “Also recorded” adds a separate entry of the source.

The first assay has as its target T1, human TG2 (Homo sapiens, UniProt P21980).
T1 sequence (P21980 1-687): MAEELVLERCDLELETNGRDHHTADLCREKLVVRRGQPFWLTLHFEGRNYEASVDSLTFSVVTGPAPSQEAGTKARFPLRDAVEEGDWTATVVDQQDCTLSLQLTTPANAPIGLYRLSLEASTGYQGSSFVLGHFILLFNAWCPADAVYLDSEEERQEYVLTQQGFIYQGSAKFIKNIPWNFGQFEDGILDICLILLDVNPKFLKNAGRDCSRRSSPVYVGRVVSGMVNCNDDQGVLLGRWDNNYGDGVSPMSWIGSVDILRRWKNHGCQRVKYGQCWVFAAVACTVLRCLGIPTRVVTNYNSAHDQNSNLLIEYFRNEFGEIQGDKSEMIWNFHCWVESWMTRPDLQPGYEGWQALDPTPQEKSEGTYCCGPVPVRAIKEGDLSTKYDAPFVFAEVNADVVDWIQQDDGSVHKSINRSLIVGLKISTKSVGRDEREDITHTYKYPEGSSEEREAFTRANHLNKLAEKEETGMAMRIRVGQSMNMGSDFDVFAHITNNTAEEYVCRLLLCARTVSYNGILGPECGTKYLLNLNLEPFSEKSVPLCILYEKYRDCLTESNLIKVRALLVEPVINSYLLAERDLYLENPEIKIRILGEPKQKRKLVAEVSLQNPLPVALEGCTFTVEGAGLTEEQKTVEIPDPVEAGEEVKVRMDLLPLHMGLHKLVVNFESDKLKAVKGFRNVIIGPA
The assay can be described thus: GDH-coupled deamidation assay with Cbz-Gln-Gly. Type of assay: biochemical. To be noted: GDH-coupled assay.
For the compound `O=C1Nc2cc(Br)ccc2/C1=C\C(=O)c1cccnc1` [Compound 47], the “TG2 inhibitory activity (in words)” value was “nearly as potent as compound 16”. Consider `O=C1Nc2cc(Cl)ccc2/C1=C\C(=O)c1cccnc1` [Compound 46], for which the “TG2 inhibitory activity (in words)” value is on record as “nearly as potent as compound 16” and the “mode of inhibition (Lineweaver-Burk analysis)” value was “non-competitive, allosteric mode of action; also recorded: non-competitive inhibitory character”. In the case of `O=C1C(=O)N(CN2C(=O)C(=O)c3ccccc32)c2ccccc21` [Compound 6], the “TG2 inhibitory activity (in words)” value is “active”. Still for that read-out and setting: with `O=C1Nc2cccc(Br)c2/C1=C\C(=O)c1cccnc1` [Compound 41] the entry was “sub-micromolar inhibitor”; with `O=C1Nc2ccccc2/C1=C1\C(=O)Nc2ccccc21` [Compound 8, isoindigotin], “promising inhibitors”; with `Cc1cc(C)c(CN2C(=O)C(=O)c3ccccc32)cc1CN1C(=O)C(=O)c2ccccc21` [Compound 4], “active”. Same read-out and setting: the entry for `O=C1Nc2ccccc2/C1=C1/Nc2ccccc2C1=O` [Compound 7, indirubin] is “inactive”. As for `CC(=O)/C=C1/C(=O)Nc2ccccc21` [Compound 9], the “TG2 inhibitory activity (in words)” value was “promising inhibitors”.

Still in this assay, the particulars now being: GDH-coupled assay IC50.
For the compound `O=C1Nc2ccccc2/C1=C\C(=O)c1cccnc1` [Compound 40], the “loss in potency relative to compound 16” value is on record as more than 20 fold.

Still in this assay, the particulars now being: Table 4; [TG2] = 0.5 µM, mixed inhibition model.
`CC(=O)/C=C1/C(=O)Nc2cc(F)ccc21` [Compound 12]: the “GDH-coupled assay α (ratio Ki’/Ki)” value is recorded as more than 100. Still for that read-out and setting: with `CN1C(=O)/C(=C/C(=O)c2cccnc2)c2c(Cl)cccc21` [Compound 28] the figure was more than 100; with `O=C1Nc2cc(Cl)ccc2/C1=C\C(=O)c1cccnc1` [Compound 46], 0.86; with `CC(=O)/C=C1/C(=O)Nc2cccc(Cl)c21` [Compound 10], more than 100. As for `O=C(/C=C1/C(=O)N(Cc2ccccc2)c2cccc(Cl)c21)c1cccnc1` [Compound 33], the “GDH-coupled assay α (ratio Ki’/Ki)” value worked out at 1.8. Still for that read-out and setting: with `O=C1Nc2cccc(Br)c2/C1=C\C(=O)c1cccnc1` [Compound 41] the figure was more than 100; with `O=C1Nc2cccc(Cl)c2/C1=C\C(=O)c1ccccc1` [Compound 20], more than 100; with `O=C1Nc2ccc(Br)cc2/C1=C\C(=O)c1cccnc1` [Compound 43], more than 100.

Take `O=C1Nc2ccccc2/C1=C\C(=O)c1cccnc1` [Compound 40]: the “GDH-coupled assay α (ratio Ki’/Ki)” value was more than 100. The same measure, in the same setting: the figure for `O=C1Nc2cccc(Cl)c2/C1=C\C(=O)c1cccnc1` [Compound 16] is more than 100; for `CC(=O)/C=C1/C(=O)Nc2ccc(Cl)cc21` [Compound 11] it is more than 100.

Another assay has as its target T1, human TG2. The assay can be described thus: preliminary screening of isatins as TG2 inhibitors. It is filed as biochemical.
Conditions: not given
The method in brief: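 Coupled GDH assay of TG2-catalysed deamidation of the substrate ZQG, with human TG2 at 0.5 µM. Inhibition by isatin-derived test compounds is read as IC50.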
The compound `O=C1Nc2c(F)cc(F)cc2C1=O` [5,7-difluoroisatin] showed a negative logarithm of the IC50 (pIC50) of 3.35 to 4.19.

As for `O=C1Nc2ccc(Cl)cc2C1=O` [5-chloro], the pIC50 was 3.35 to 4.19. Same read-out and setting: the figure for `O=C1Nc2ccc(Br)cc2C1=O` [5-bromo] is 3.35 to 4.19; for `O=C1Nc2ccc(I)cc2C1=O` [5-iodo] it is 3.35 to 4.19.

Another assay has as its target T1, human TG2. Put plainly: direct fluorometric assay. It is filed as biochemical. The settings on record: Table 4; [TG2] = 15 nM, mixed inhibition model. A digest of the protocol: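 Direct fluorometric assay following release of 7-hydroxycoumarin from an ester substrate by human TG2 at 15 nM. Ki and Ki' are fitted to a mixed inhibition model, with α = Ki'/Ki. A larger α means more competitive inhibition, α = 1 means simple non-competitive, and α < 1 means increasingly uncompetitive.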
Turning to `O=C(/C=C1/C(=O)N(Cc2ccccc2)c2cccc(Cl)c21)c1cccnc1` [Compound 33], the “Fluorescent assay α (ratio Ki’/Ki)” value is listed as 3.6. On the same count and under the same terms, the figure for `O=C1Nc2cccc(Br)c2/C1=C\C(=O)c1cccnc1` [Compound 41] is 2.6; for `O=C1Nc2ccc(Br)cc2/C1=C\C(=O)c1cccnc1` [Compound 43] it is 4.4.

The same assay, now with this note: compounds that did not exhibit partial inhibition.
With `O=C(/C=C1/C(=O)N(Cc2ccccc2)c2cccc(Cl)c21)c1cccnc1` [Compound 33], the “binding character in mixed inhibition model (in words)” value is given as “non-competitive binding character”. On to `O=C1Nc2cccc(Br)c2/C1=C\C(=O)c1cccnc1` [Compound 41], for which the “binding character in mixed inhibition model (in words)” value is listed as “non-competitive binding character”. On the same count and under the same terms, the entry for `O=C1Nc2ccc(Br)cc2/C1=C\C(=O)c1cccnc1` [Compound 43] is “non-competitive binding character”.

Still in this assay, the particulars now being: fluorometric assay.
With `COc1ccncc1C(=O)/C=C1/C(=O)Nc2cccc(Cl)c21` [Compound 19], the “partial inhibition activity (in words)” value is listed as “partial inhibition activity”. Same read-out and setting: with `O=C1Nc2cc(Br)ccc2/C1=C\C(=O)c1cccnc1` [Compound 47] the entry was “partial inhibition activity”; with `Nc1ccc(C(=O)/C=C2/C(=O)Nc3cccc(Cl)c32)cc1` [Compound 27], “partial inhibition activity”; with `O=C1Nc2cccc(Cl)c2/C1=C\C(=O)c1ccc(Cl)cc1` [Compound 22], “partial inhibition activity”. The same measure, in the same setting: with `O=C1Nc2c(Cl)cccc2/C1=C\C(=O)c1cccnc1` [Compound 48] the entry was “partial inhibition activity”.
